One assay concerns Bacillus subtilis. The assay can be described thus: Antibacterial activity against Bacillus subtilis ATCC 6633. In kind it is functional. A digest of the protocol:
(§1)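 MIC determined by agar dilution. Strains as listed on each line.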

In a further assay the test system is Bacillus cereus. Put plainly: Antibacterial activity against Bacillus cereus IFO 3001. Format: functional. The method, boiled down: as §1
The subject of the next assay is Canis familiaris. The assay can be described thus: Evaluated for gastrointestinal motor stimulating (GMS) activity in dog estimated in vivo by 2 x 2 points parallel line assay. Activity of EM-A was assumed to be 1. In kind it is functional, Canis lupus familiaris. A digest of the protocol:
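Fasted conscious dogs carried chronically implanted serosal force transducers recording circular muscle contraction in the gastric body, antrum and small intestine. Dosing was an intravenous bolus 10–15 min after interdigestive gastric contractions ended. Antral contractile waves were integrated for 10 min from injection. Relative potency came from a 2 × 2 parallel line assay with five animals per dose, using EM as the reference in each assay.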

The next assay relates to Escherichia coli. The assay can be described thus: Antibacterial activity against Escherichia coli NIHJ. Format: functional. A digest of the protocol:
as §1

A further assay deals with Klebsiella pneumoniae. Put plainly: Antibacterial activity against Klebsiella pneumoniae ATCC 10031. Format: functional. The method, boiled down:
as §1

The next assay has as its system Staphylococcus aureus. Put plainly: Antibacterial activity against Staphylococcus aureus ATCC 6538P. Format: functional. A digest of the protocol: as §1

This passage reports MIC and GMS activity results from ChEMBL document CHEMBL1123915, “Macrolides with gastrointestinal motor stimulating activity” (1987).

In brackets after ≈: the same amount, converted by molar mass.

Usually MIC stands for the smallest concentration in the dilution series that meets the test's criterion for growth inhibition. A lower MIC goes with a more susceptible organism. In the case of `CCC1OC(=O)C(C)C(O[C@H]2C[C@@](C)(OC)[C@@H](O)[C@@H](C)O2)C(C)[C@@H](O[C@@H]2O[C@H](C)C[C@@H]([N+](C)(C)CC)[C@H]2O)[C@]2(C)CC(C)=C(O2)[C@H](C)[C@@H](O)[C@]1(C)O.[I-]` (stereo not given in full), the minimum inhibitory concentration (MIC) in the assay on Bacillus subtilis, against Bacillus cereus, against Escherichia coli, against Klebsiella pneumoniae and in the assay on Staphylococcus aureus was more than 100 µg/mL in each case. For the same molecule, the GMS activity in the assay with Canis familiaris is recorded as 111.

In the case of `C=CC[N+](C)(C)[C@@H]1C[C@@H](C)O[C@@H](O[C@@H]2C(C)C(O[C@H]3C[C@@](C)(OC)[C@@H](O)[C@@H](C)O3)C(C)C(=O)OC(CC)[C@@](C)(O)[C@H](O)[C@@H](C)C3=C(C)C[C@]2(C)O3)[C@@H]1O.[Br-]` (stereo not given in full), the MIC in the assay on Bacillus subtilis was more than 100 µg/mL; against Bacillus cereus it was more than 100 µg/mL; against Escherichia coli it was more than 100 µg/mL; in the assay with Klebsiella pneumoniae, more than 100 µg/mL; against Staphylococcus aureus, 100 µg/mL. Besides, in the assay on Canis familiaris, the GMS activity was 256.

Take `C#CC[N+](C)(C)[C@@H]1C[C@@H](C)O[C@@H](O[C@@H]2C(C)C(O[C@H]3C[C@@](C)(OC)[C@@H](O)[C@@H](C)O3)C(C)C(=O)OC(CC)[C@@](C)(O)[C@H](O)[C@@H](C)C3=C(C)C[C@]2(C)O3)[C@@H]1O.[Br-]` (stereo not given in full): the MIC against Bacillus subtilis was 100 µg/mL; in the assay on Bacillus cereus it was 100 µg/mL; with Escherichia coli it was more than 100 µg/mL; with Klebsiella pneumoniae, more than 100 µg/mL; against Staphylococcus aureus, 100 µg/mL. In the assay with Canis familiaris, the GMS activity is reported as 2890.

In the case of `CCC1OC(=O)C(C)C(O[C@H]2C[C@@](C)(OC)[C@@H](O)[C@@H](C)O2)C(C)[C@@H](O[C@@H]2O[C@H](C)C[C@@H]([N+](C)(C)C)[C@H]2O)[C@]2(C)CC(C)=C(O2)[C@H](C)[C@@H](O)[C@]1(C)O.[I-]` (stereo not given in full), the minimal inhibitory concentration (MIC) with Bacillus subtilis, against Bacillus cereus, in the assay with Escherichia coli, in the assay with Klebsiella pneumoniae and against Staphylococcus aureus was more than 100 µg/mL throughout. Besides, in the assay on Canis familiaris, the GMS activity is listed as 21.

Regarding `CC[C@H]1OC(=O)[C@H](C)[C@@H](O[C@H]2C[C@@](C)(OC)[C@@H](O)[C@H](C)O2)[C@H](C)[C@@H](O[C@@H]2O[C@H](C)C[C@H](N(C)C)[C@H]2O)[C@@]2(C)CC(C)=C(O2)[C@H](C)[C@@H](O)[C@]1(C)O`, the MIC in the assay on Bacillus subtilis is 25 µg/mL (≈ 34.9 µM); against Bacillus cereus it was 25 µg/mL (≈ 34.9 µM); against Escherichia coli it was more than 100 µg/mL; in the assay with Klebsiella pneumoniae, more than 100 µg/mL; against Staphylococcus aureus, 50 µg/mL (≈ 69.8 µM). For the same molecule, the GMS activity with Canis familiaris was 10.

In the case of `C#CC[N+](C)(C)C1CC(C)OC(O[C@@H]2C(C)C(OC3CC(C)(OC)C(O)C(C)O3)C(C)C(=O)OC(CC)[C@@](C)(O)[C@H](O)[C@@H](C)C3O[C@@]2(C)C[C@H]3C)C1O.[Br-]` (stereo not given in full), the MIC in the assay on Bacillus subtilis, against Bacillus cereus, against Escherichia coli, against Klebsiella pneumoniae and in the assay with Staphylococcus aureus was more than 100 µg/mL each time. The GMS activity in the assay with Canis familiaris is reported as 202.

Consider `CCC1OC(=O)C(C)C(O[C@H]2C[C@@](C)(OC)[C@@H](O)[C@@H](C)O2)C(C)[C@@H](O[C@@H]2O[C@H](C)C[C@@H](N(C)CC)[C@H]2O)[C@]2(C)CC(C)=C(O2)[C@H](C)[C@@H](O)[C@]1(C)O` (stereo not given in full), for which the MIC against Bacillus subtilis, in the assay with Bacillus cereus, with Escherichia coli, against Klebsiella pneumoniae and in the assay with Staphylococcus aureus was more than 100 µg/mL in each case. Further, the GMS activity with Canis familiaris is recorded as 18.

`C=CC[N+](C)(C)C1CC(C)OC(O[C@@H]2C(C)C(OC3CC(C)(OC)C(O)C(C)O3)C(C)C(=O)OC(CC)[C@@](C)(O)[C@H](O)[C@@H](C)C3O[C@@]2(C)C[C@H]3C)C1O.[Br-]` (stereo not given in full): the MIC against Bacillus subtilis is 100 µg/mL; in the assay on Bacillus cereus it was 100 µg/mL; in the assay on Escherichia coli, more than 100 µg/mL; against Klebsiella pneumoniae, more than 100 µg/mL; with Staphylococcus aureus, 100 µg/mL. Moreover, the GMS activity in the assay on Canis familiaris is reported as 115.

Turning to `CCC1OC(=O)C(C)C(OC2CC(C)(OC)C(O)C(C)O2)C(C)[C@@H](OC2OC(C)CC([N+](C)(C)C)C2O)[C@]2(C)C[C@@H](C)C(O2)[C@H](C)[C@@H](O)[C@]1(C)O.[I-]` (stereo not given in full), the MIC against Bacillus subtilis, in the assay on Bacillus cereus, with Escherichia coli, against Klebsiella pneumoniae and in the assay on Staphylococcus aureus was more than 100 µg/mL throughout. The GMS activity with Canis familiaris is 65.

Take `CC[C@H]1OC(=O)[C@H](C)[C@@H](O[C@H]2C[C@@](C)(OC)[C@@H](O)[C@H](C)O2)[C@H](C)[C@@H](O[C@@H]2O[C@H](C)C[C@H](N(C)C)[C@H]2O)[C@](C)(O)C[C@@H](C)C(=O)[C@H](C)[C@@H](O)[C@]1(C)O` [ERYTHROMYCIN]: the MIC stood at 0.1 µg/mL (≈ 0.136 µM) against Bacillus subtilis; 0.1 µg/mL (≈ 0.136 µM) in the assay with Bacillus cereus; 12.5 µg/mL (≈ 17 µM) with Escherichia coli; 6.25 µg/mL (≈ 8.52 µM) with Klebsiella pneumoniae; 0.2 µg/mL (≈ 0.273 µM) against Staphylococcus aureus. The GMS activity with Canis familiaris is listed as 1.
